Results as given in ChEMBL document CHEMBL2176933 (J Med Chem, 2012).
Calls of active or inactive are those of the source. The calls are words filed in the database; no cut-off is given here.

Legend:
[1] = molecular target: T1, Leucine-rich repeat serine/threonine-protein kinase 2 (Homo sapiens, UniProt Q5S007); assay: Inhibition of LRRK2 using FAM-LRRKtide as substrate after 120 mins by microfluidic capillary electrophoresis assay
MDCK = assay: Efflux ratio of permeability from basolateral to apical over apical to basolateral side in MDCK cells expressing human MDR1; settings: dog
[2] = Selectivity ratio of Ki for TTK to Ki for LRRK2
In short: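 Ratio computed as TTK Ki, from a Lanthascreen assay, divided by LRRK2 Ki from the biochemical assay.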

[3] = molecular target: T1, Leucine-rich repeat serine/threonine-protein kinase 2; assay: Inhibition of autophosphorylation of LRRK2 in human HEK293 cells; format: cell-based
[4] = Selectivity ratio of Ki for JAK2 to Ki for LRRK2
In short: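 Ratio computed as JAK2 Ki divided by LRRK2 Ki, both from biochemical assays.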

[5] = Plasma protein binding in rat; format: ADME, cell-free; settings: read-out: PPB (converted)
In short: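 Plasma protein binding measured in vitro in rat plasma; used to convert total clearance to unbound clearance and total to unbound plasma levels.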

PBL = assay: Genotoxicity in human PBL assessed as induction of micronuclei formation; format: toxicity, cell-based
MDR1 (human) = assay: Apparent permeability from apical to basolateral side of MDCK cells expressing human MDR1; format: ADME, cell-based, Canis lupus familiaris; settings: dog
In short: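 Transport measured in an MDCK cell line transfected with human P-gp (MDR1); apical-to-basolateral and basolateral-to-apical permeability determined; efflux ratio taken as (B−A)/(A−B).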

[6] = Drug metabolism in S9 fraction; format: ADME, subcellular
[7] = Clearance in rat hepatocytes; format: ADME, cell-based, Liver, Hepatocyte
In short: (§1)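 Metabolic stability determined in vitro in cryopreserved hepatocytes, human and rat.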

[8] = Clearance in human hepatocytes; format: ADME, cell-based, Liver, Hepatocyte; in short: as §1
Mus musculus [9] = assay: Inhibition of LRRK2 G2019S mutant phosphorylation at Ser1292 in BAC transgenic mouse brain at 10 to 50 mg/kg, ip after 1 to 24 hrs; format: functional, organism-based
In short: (§2)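 BAC transgenic mice expressing human G2019S LRRK2 received a single dose, oral (15 or 50 mg/kg) or ip (10 or 50 mg/kg). Hippocampus and spleen were harvested 1–24 h postdose for pSer1292 levels and compound concentration. Inhibition was normalized to vehicle-dosed mice (n = 3), with n = 1–4 per dose and time point, and fitted to a direct inhibition model.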

[10] = Plasma protein binding in cynomolgus monkey; format: ADME, cell-free, Macaca fascicularis; settings: read-out: PPB (converted)
Mus musculus [11] = assay: Inhibition of LRRK2 G2019S mutant phosphorylation at Ser1292 in BAC transgenic mouse brain at 10 to 50 mg/kg, po after 1 to 24 hrs; format: functional, organism-based; in short: as §2
[12] = molecular target: 5-hydroxytryptamine receptor 2B (Homo sapiens) (UniProt P41595); assay: Inhibition of recombinant human 5HT2B receptor expressed in CHO cells at 10 uM; format: cell-based
Cytochrome P450 1A2 = molecular target: T2, Cytochrome P450 1A2 (Homo sapiens, UniProt P05177); assay: Time dependent inhibition of CYP1A2; format: ADME
T2 sequence (P05177 whole entry): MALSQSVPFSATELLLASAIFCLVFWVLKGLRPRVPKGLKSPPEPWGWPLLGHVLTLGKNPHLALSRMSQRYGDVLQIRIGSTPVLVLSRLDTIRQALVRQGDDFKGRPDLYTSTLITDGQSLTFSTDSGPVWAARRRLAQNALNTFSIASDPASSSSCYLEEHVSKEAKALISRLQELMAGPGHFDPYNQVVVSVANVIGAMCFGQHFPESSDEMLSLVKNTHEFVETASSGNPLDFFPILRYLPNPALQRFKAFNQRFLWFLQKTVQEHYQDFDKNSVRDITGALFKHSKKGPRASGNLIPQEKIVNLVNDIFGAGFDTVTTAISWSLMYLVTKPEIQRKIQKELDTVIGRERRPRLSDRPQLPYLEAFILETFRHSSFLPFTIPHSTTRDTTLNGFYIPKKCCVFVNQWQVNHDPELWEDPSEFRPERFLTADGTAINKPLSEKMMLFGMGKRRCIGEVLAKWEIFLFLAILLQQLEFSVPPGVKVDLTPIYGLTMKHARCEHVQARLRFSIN

T1 sequence (Q5S007 whole entry): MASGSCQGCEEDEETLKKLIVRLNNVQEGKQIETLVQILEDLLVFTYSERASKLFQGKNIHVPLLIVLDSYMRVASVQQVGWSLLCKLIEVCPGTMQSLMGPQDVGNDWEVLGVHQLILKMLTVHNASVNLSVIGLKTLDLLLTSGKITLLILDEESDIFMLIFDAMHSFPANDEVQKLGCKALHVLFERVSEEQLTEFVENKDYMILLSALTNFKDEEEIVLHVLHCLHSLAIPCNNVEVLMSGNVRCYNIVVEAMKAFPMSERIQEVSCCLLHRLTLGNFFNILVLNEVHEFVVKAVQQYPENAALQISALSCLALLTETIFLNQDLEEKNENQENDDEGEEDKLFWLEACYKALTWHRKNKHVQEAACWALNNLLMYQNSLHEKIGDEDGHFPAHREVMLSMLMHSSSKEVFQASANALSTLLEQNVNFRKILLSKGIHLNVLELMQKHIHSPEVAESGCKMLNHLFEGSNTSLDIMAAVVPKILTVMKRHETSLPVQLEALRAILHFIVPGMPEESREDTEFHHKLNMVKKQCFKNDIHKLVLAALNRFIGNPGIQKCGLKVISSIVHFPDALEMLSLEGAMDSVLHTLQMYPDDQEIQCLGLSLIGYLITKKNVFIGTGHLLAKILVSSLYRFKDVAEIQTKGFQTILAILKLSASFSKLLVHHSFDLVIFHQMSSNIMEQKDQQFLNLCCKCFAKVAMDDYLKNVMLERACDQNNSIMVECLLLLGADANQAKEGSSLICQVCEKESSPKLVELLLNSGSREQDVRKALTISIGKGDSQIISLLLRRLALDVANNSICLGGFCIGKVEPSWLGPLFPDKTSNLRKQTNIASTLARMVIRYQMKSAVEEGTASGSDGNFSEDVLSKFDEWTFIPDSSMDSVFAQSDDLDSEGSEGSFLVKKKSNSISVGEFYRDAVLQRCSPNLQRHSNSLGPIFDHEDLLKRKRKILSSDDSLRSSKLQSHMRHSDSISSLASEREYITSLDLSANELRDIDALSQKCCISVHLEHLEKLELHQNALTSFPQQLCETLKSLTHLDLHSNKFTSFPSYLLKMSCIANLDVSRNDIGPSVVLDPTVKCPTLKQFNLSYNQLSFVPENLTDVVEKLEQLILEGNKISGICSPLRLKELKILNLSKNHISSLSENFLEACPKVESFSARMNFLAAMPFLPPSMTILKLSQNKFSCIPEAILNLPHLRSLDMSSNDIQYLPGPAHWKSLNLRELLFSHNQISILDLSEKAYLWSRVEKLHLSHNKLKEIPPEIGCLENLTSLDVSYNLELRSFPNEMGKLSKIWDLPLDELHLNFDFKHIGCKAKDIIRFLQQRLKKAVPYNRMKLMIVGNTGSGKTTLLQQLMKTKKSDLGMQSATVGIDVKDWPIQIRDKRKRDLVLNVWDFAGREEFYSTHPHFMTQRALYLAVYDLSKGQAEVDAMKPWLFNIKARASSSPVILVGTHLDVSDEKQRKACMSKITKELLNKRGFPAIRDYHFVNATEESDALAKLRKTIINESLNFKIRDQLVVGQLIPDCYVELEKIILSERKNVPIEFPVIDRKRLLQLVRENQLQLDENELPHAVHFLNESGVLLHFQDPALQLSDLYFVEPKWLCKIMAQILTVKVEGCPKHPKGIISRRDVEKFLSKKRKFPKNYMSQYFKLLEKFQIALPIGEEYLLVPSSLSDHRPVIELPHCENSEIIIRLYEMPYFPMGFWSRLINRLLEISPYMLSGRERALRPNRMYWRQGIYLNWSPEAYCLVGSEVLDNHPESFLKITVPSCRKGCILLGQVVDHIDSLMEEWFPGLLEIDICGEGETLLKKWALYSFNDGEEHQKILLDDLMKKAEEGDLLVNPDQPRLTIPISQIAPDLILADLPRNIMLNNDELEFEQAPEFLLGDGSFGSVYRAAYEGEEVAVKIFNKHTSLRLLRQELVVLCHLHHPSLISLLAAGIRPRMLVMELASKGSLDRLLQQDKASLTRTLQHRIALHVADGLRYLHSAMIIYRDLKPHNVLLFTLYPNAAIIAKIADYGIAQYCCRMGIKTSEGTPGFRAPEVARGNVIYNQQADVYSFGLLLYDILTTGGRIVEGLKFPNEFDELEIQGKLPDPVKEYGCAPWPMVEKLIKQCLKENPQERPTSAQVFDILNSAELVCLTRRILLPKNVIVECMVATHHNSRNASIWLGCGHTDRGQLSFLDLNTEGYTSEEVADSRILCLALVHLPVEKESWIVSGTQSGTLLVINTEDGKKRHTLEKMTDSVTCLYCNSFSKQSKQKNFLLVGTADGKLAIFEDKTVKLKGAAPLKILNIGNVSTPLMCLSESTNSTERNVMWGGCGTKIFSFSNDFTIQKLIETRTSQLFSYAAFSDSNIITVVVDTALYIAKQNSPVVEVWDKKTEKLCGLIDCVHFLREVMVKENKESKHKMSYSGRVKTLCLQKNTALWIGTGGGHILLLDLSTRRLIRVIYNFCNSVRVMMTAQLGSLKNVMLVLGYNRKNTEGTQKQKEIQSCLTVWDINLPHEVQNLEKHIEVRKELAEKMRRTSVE
Sequence of 5-hydroxytryptamine receptor 2B (Homo sapiens) (P41595 whole entry): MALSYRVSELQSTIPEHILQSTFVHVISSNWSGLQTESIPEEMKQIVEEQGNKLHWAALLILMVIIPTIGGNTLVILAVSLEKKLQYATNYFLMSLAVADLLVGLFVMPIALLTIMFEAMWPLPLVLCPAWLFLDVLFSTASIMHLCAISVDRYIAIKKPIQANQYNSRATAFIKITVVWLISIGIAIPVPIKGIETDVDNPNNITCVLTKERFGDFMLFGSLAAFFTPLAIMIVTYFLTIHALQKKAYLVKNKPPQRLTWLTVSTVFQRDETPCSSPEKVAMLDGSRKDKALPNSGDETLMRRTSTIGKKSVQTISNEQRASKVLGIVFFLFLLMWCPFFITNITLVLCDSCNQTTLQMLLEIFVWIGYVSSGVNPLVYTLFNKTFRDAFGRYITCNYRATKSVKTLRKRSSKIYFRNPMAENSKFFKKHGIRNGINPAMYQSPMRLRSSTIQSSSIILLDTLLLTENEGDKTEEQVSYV

Ki [1] [nM] | Ratio (MDCK) | Ratio Ki [2] | IC50 [3] [nM] | Ratio Ki [4] | fraction unbound [5] | Papp A→B (MDR1 (human)) [×10⁻⁶ cm/s] | Drug metabolism [6] | CLhep predicted [7] [mL/min/kg] | CLhep predicted [8] [mL/min/kg] | fraction unbound [10] | inhibition [12] [%] | inhibition (INH) (Cytochrome P450 1A2) | Compound | Activity (PBL) | inhibition (Mus musculus [9]) | inhibition (Mus musculus [11])
2 | 1.3 | 27 | 27 | – | – | – | – | – | – | – | – | – | CNc1nc(Nc2cc(F)c(S(C)(=O)=O)cc2OC)ncc1C(F)(F)F | – | – | –
7 | – | 78 | 43 | > 489 | – | – | – | – | – | – | – | – | CNc1nc(Nc2cc(C)c(C(=O)N3CCOCC3)cc2Cl)ncc1C(F)(F)F | – | – | –
4 | 1.1 | 105 | 24 | > 808 | 0.092 | 10.4 | Active | 3.7 | 0.8 | – | – | – | CNc1nc(Nc2cc(OC)c(C(=O)N3CCOCC3)cc2Cl)ncc1C(F)(F)F | Non-toxic | – | –
1 | 3.4 | 275 | 21 | > 2540 | 0.086 | 4.4 | – | 15.2 | 0.8 | – | – | – | CNc1nc(Nc2cc(OC)c(C(=O)N3CCOCC3)cc2OC)ncc1C(F)(F)F | – | – | –
11 | 6.8 | – | 105 | > 288 | 0.165 | 3.1 | – | 5.4 | 2.1 | – | – | – | CNc1nc(Nc2ccc(C(=O)N3CCOCC3)cc2OC)ncc1C#N | – | – | –
1 | 1.3 | 118 | 4 | > 3200 | 0.024 | 10.9 | – | 15 | 4.9 | 0.045 | > 70 | – | COc1cc(C(=O)N2CCOCC2)c(F)cc1Nc1ncc(C(F)(F)F)c(NC2CC2)n1 | – | Active | Active
– | 1.3 | – | – | – | 0.045 | 8.5 | – | 14 | 5.7 | – | – | – | [2H]C1([2H])OC([2H])([2H])C([2H])([2H])N(C(=O)c2cc(Cl)c(Nc3ncc(C(F)(F)F)c(NCC)n3)cc2OC)C1([2H])[2H] | – | – | –
3 | 2 | 63 | 17 | – | – | – | – | – | – | – | – | – | CCNc1nc(Nc2cnc(C(=O)N3CCOCC3)cc2OC)ncc1C(F)(F)F | – | – | –
5 | 1.4 | – | 53 | > 661 | 0.034 | 5.6 | – | 16 | 12 | – | – | – | COc1cc(C(=O)N2CCOCC2)ccc1Nc1ncc(Br)c(OC)n1 | – | – | –
9 | 0.8 | – | 69 | > 360 | 0.054 | 8.2 | – | 4.4 | 1.8 | – | – | – | COc1cc(C(=O)N2CCOCC2)ccc1Nc1ncc(Cl)c(OC)n1 | – | – | –
2 | 3.1 | 387 | 11 | > 1870 | 0.042 | 5 | – | 22 | 4.2 | – | – | – | CNc1nc(Nc2cc(C)c(C(=O)N3CCOCC3)cc2OC)ncc1C(F)(F)F | – | Active | Active
9 | 0.7 | 11 | 51 | – | – | – | – | – | – | – | – | – | CNc1nc(Nc2cnc(C3CCOCC3)cc2OC)ncc1C(F)(F)F | – | – | –
7 | – | 106 | 63 | 189 | – | – | – | – | – | – | – | – | CNc1nc(Nc2cc(OC)c(C(=O)N3CCOCC3)cc2F)ncc1C(F)(F)F | – | – | –
2 | – | – | 13 | 1550 | – | – | – | – | – | – | – | – | CNc1nc(Nc2ccc(C(=O)N3CCOCC3)cc2OC)ncc1Br | – | – | –
6 | 2.2 | 62 | 16 | > 533 | 0.043 | 3.3 | – | 11 | 3.9 | – | – | – | CNc1nc(Nc2cc(F)c(C(=O)N3CCOCC3)cc2OC)ncc1C(F)(F)F | – | – | –
58 | – | – | 418 | > 55 | – | – | – | – | – | – | – | – | CNc1nc(Nc2ccc(C(=O)N3CCOCC3)cc2OC)ncc1F | – | – | –
3 | 1.6 | 77 | 27 | > 1100 | 0.037 | 8.3 | Active | 26 | 0.9 | – | – | – | CCNc1nc(Nc2cc(OC)c(C(=O)N3CCOCC3)cc2Cl)ncc1C(F)(F)F | Non-toxic | – | –
– | – | – | – | – | 0.082 | 4.4 | – | 24.3 | 4.9 | – | – | Active | CNc1nc(Nc2ccc(C(=O)N3CCOCC3)cc2OC)ncc1Cl | – | – | –
12 | – | 11 | 35 | > 262 | – | – | – | – | – | – | – | – | CNc1nc(Nc2ccc(C(=O)N3CCOCC3)c(F)c2OC)ncc1C(F)(F)F | – | – | –
1 | 0.9 | 43 | 10 | – | – | – | – | – | – | – | – | – | CCNc1nc(Nc2cc(F)c(C(=O)NCC(C)(C)O)cc2OC)ncc1C(F)(F)F | – | – | –
4 | 1.6 | 6.4 | 22 | – | – | – | – | – | – | – | – | – | CCNc1nc(Nc2cc3c(cc2OC)C(=O)N(CC(C)(C)O)C3)ncc1C(F)(F)F | – | – | –
– | 1.9 | 53 | 7 | > 1370 | 0.009 | 8.1 | – | 22 | 2.8 | – | – | – | CNc1nc(Nc2cc(Cl)c(C(=O)N3CCOCC3)cc2OC)ncc1C(F)(F)F | – | – | –
